The values that follow come from ChEMBL document CHEMBL2203116, “Synthesis and evaluation of novel carbon-11 labeled oxopurine analogues for positron emission tomography imaging of translocator protein (18 kDa) in peripheral organs” (J Med Chem, 2011).

For data set [1], the system named is Lung. Nature of the data set: Drug uptake in Sprague-Dawley rat lung at 0.13 nmol, iv pretreated with unlabeled (R)-PK11195 by PET scanning. Type of data set: ADME, organism-based. The note with it: in vivo. In short, it runs like this:
(§1)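 Male Sprague-Dawley rats (6–8 weeks old), isoflurane-anesthetized, prone. ROIs on lung, heart, kidney, liver, small intestine and cardiac blood pool. Uptake decay-corrected to injection time and expressed as SUV (body-weight normalized). n = 4, mean ± SD.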

In data set [2] the test system is Heart. Nature of the data set: Drug uptake in Sprague-Dawley rat heart at 0.13 nmol, iv pretreated with unlabeled (R)-PK11195 by PET scanning. Format: ADME, organism-based. As to conditions: in vivo; call rule not given here. In short, it runs like this: (§2)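 Isoflurane-anesthetized Sprague-Dawley rats underwent 30-min PET after iv [11C]radioligand, with unlabeled blocker given iv 1 min before tracer. Blockers were (R)-PK11195 at 3.0 mg/kg or AC-5216 at 1.0 mg/kg in 300 μL saline with 10% ethanol and 5% polysorbate 80. Regional uptake was decay-corrected SUV (n = 4).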

Data set [3] has as its system Kidney. Nature of the data set: Drug uptake in Sprague-Dawley rat kidney at 0.13 nmol, iv pretreated with unlabeled (R)-PK11195 by PET scanning. Type of data set: ADME, organism-based. The note with it: in vivo. In short, it runs like this:
as §2

The test system of data set [4] is Lung. Nature of the data set: Drug uptake in Sprague-Dawley rat lung at 0.13 nmol, iv pretreated with unlabeled AC-5216 by PET scanning. Type of data set: ADME, organism-based. The note with it: in vivo. An outline of the steps:
as §1

Data set [5] has as its system Heart. Nature of the data set: Drug uptake in Sprague-Dawley rat heart at 0.13 nmol, iv pretreated with unlabeled AC-5216 by PET scanning. Type of data set: ADME, organism-based. The note with it: in vivo. In short, it runs like this:
as §2

Data set [6] concerns Kidney. Nature of the data set: Drug uptake in Sprague-Dawley rat kidney at 0.13 nmol, iv pretreated with unlabeled AC-5216 by PET scanning. Type of data set: ADME, organism-based. As to conditions: in vivo. An outline of the steps:
as §1

Data set [7] has as its system Liver. Nature of the data set: Drug uptake in Sprague-Dawley rat liver at 0.13 nmol, iv pretreated with unlabeled (R)-PK11195 measured after 27.5 mins by PET scanning relative to control. Format: ADME, organism-based. As to conditions: in vivo. In short, it runs like this:
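Male Sprague-Dawley rats, 6-8 weeks old, under isoflurane, prone. An unlabeled TSPO blocking ligand (3.0 mg/kg) was injected 1 min before the iv radioligand (16-18 MBq/200 μL). A liver ROI was decay-corrected and expressed as SUV normalized to injected activity and body weight. The 27.5-min value was compared with unblocked controls; n = 4.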

The subject of data set [8] is Liver. Nature of the data set: Drug uptake in Sprague-Dawley rat liver at 0.13 nmol, iv pretreated with unlabeled AC-5216 measured after 27.5 mins by PET scanning relative to control. Type of data set: ADME, organism-based. The note with it: in vivo. An outline of the steps: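 Male Sprague-Dawley rats, 6-8 weeks, isoflurane-anesthetized. A blocking TSPO ligand (1.0 mg/kg, in 300 μL saline with 10% ethanol and 5% polysorbate 80) was injected 1 min before iv radioligand (16-18 MBq/200 μL). Liver ROI as decay-corrected SUV (injected activity, body weight), 27.5-min value versus controls; n = 4.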

Data set [9] relates to Blood. Nature of the data set: Drug uptake in Sprague-Dawley rat cardiac blood pool at 0.13 nmol, iv after 27.5 mins by PET scanning. Type of data set: ADME, organism-based. As to conditions: in vivo. An outline of the steps: (§3)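 Isoflurane-anesthetized male Sprague-Dawley rats lay prone and received an iv bolus of [11C]radioligand in 200 μL. 3D list-mode emission scans ran 30 min from injection. Regions of interest were drawn on the organs and cardiac blood pool. Uptake was decay-corrected to injection time and expressed as SUV (normalized to injected radioactivity and body weight). Values are mean of n = 4.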

Data set [10] deals with Liver. Nature of the data set: Drug uptake in Sprague-Dawley rat liver at 0.13 nmol, iv after 27.5 mins by PET scanning. Type of data set: ADME, organism-based. The note with it: in vivo. In short, it runs like this: as §1
Data set [11] has as its system Lung. Nature of the data set: Drug uptake in Sprague-Dawley rat lung at 0.13 nmol, iv up to 30 mins by PET scanning. Type of data set: ADME, organism-based. The note with it: in vivo, 0.5 h. In short, it runs like this: as §1
Data set [12] concerns Heart. Nature of the data set: Drug uptake in Sprague-Dawley rat heart at 0.13 nmol, iv up to 30 mins by PET scanning. As to conditions: in vivo, 0.5 h. Format: ADME, organism-based. An outline of the steps:
as §3

The subject of data set [13] is Kidney. Nature of the data set: Drug uptake in Sprague-Dawley rat kidney at 0.13 nmol, iv up to 30 mins by PET scanning. Type of data set: ADME, organism-based. The note with it: in vivo, 0.5 h. In short, it runs like this:
as §1

For data set [14], the system named is Liver. Nature of the data set: Drug uptake in Sprague-Dawley rat liver at 0.13 nmol, iv up to 30 mins by PET scanning. Type of data set: ADME, organism-based. The note with it: in vivo, 0.5 h. An outline of the steps:
as §1

Data set [15] has as its system Blood. Nature of the data set: Drug uptake in Sprague-Dawley rat cardiac blood pool at 0.13 nmol, iv up to 30 mins by PET scanning. As to conditions: in vivo, 0.5 h. Type of data set: ADME, organism-based. In short, it runs like this: as §3
Another data set relates to Intestine. Nature of the data set: Drug uptake in Sprague-Dawley rat small intestine at 0.13 nmol, iv up to 30 mins by PET scanning. Format: ADME, organism-based. The note with it: in vivo, 0.5 h. An outline of the steps:
as §1

For data set [16], the system named is Lung. Nature of the data set: Drug uptake in Sprague-Dawley rat lung at 0.13 nmol, iv after 2 mins by PET scanning. Format: ADME, organism-based. As to conditions: in vivo. In short, it runs like this:
as §1

For data set [17], the system named is Heart. Nature of the data set: Drug uptake in Sprague-Dawley rat heart at 0.13 nmol, iv after 2 mins by PET scanning. Type of data set: ADME, organism-based. As to conditions: in vivo. In short, it runs like this:
as §3

Data set [18] deals with Kidney. Nature of the data set: Drug uptake in Sprague-Dawley rat kidney at 0.13 nmol, iv after 2 mins by PET scanning. Type of data set: ADME, organism-based. As to conditions: in vivo. An outline of the steps:
as §3

The subject of data set [19] is Liver. Nature of the data set: Drug uptake in Sprague-Dawley rat liver at 0.13 nmol, iv after 2 mins by PET scanning. Format: ADME, organism-based. The note with it: in vivo. In short, it runs like this:
as §1

For data set [20], the system named is Blood. Nature of the data set: Drug uptake in Sprague-Dawley rat cardiac blood pool at 0.13 nmol, iv after 2 mins by PET scanning. Format: ADME, organism-based. The note with it: in vivo. In short, it runs like this:
as §3

For data set [21], the system named is Lung. Nature of the data set: Drug uptake in Sprague-Dawley rat lung at 0.13 nmol, iv after 27.5 mins by PET scanning. The note with it: in vivo. Type of data set: ADME, organism-based. In short, it runs like this:
as §1

Data set [22] relates to Heart. Nature of the data set: Drug uptake in Sprague-Dawley rat heart at 0.13 nmol, iv after 27.5 mins by PET scanning. Type of data set: ADME, organism-based. As to conditions: in vivo. In short, it runs like this: as §3
The subject of data set [23] is Kidney. Nature of the data set: Drug uptake in Sprague-Dawley rat kidney at 0.13 nmol, iv after 27.5 mins by PET scanning. Type of data set: ADME, organism-based. As to conditions: in vivo. An outline of the steps: as §3
Another data set addresses Translocator protein (Rattus norvegicus, UniProt P16257). Nature of the data set: Displacement of [11C]-PK-11195 from TPSO in Sprague-Dawley rat brain homogenate after 30 mins by gamma counting. Format: tissue-based.
Data set [24] in a line: Lipophilicity, log D of the compound in octanol-phosphate buffer at pH 7.4 by shake flask method. Format: physicochemical. In short, it runs like this:
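Radioligand (~200000 cpm) shaken with n-octanol (3.0 g) and 0.1 M sodium phosphate buffer pH 7.4 (3.0 g). Vortexed 3 min at room temperature, centrifuged 3500 rpm for 5 min. Phases weighed and counted; organic layer repartitioned until consistent. LogD = log of the cpm/g octanol to cpm/g buffer ratio. Triplicate.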

Sequence of Translocator protein (P16257 whole entry, looked up): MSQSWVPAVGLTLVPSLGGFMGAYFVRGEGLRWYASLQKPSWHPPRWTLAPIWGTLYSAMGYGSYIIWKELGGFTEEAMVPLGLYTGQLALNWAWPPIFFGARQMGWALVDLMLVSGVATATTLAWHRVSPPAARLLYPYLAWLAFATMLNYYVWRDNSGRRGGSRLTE

Consider `CN(Cc1cccnc1)C(=O)Cn1c(=O)n([11CH3])c2cnc(-c3ccccc3)nc21`, for which the Drug uptake result with Lung [1], in the data set with Heart [2], with Kidney [3], in the data set with Lung [4], with Heart [5] and in the data set on Kidney [6] was “Not Active” each time. Moreover, the Drug uptake result in the data set with Lung [11], in the data set on Heart [12], in the data set with Kidney [13], with Liver [14], in the data set on Blood [15] and with Intestine was “Active” throughout. For the same compound, the “fold change (FC)” value in the data set on Liver [7] and in the data set with Liver [8] was 1.5 throughout. For the same compound, the SUV in the data set with Blood [9] was found to be 0.4; in the data set with Liver [10], 0.5; in the data set on Lung [16], 3.4; in the data set on Heart [17], 4.6; with Kidney [18], 3.3; in the data set with Liver [19], 1.6. In addition, the SUV in the data set on Blood [20] is 3; in the data set on Lung [21], 0.5; in the data set with Heart [22] it was 0.9; with Kidney [23], 1.
One may read the Ki as a measure of affinity in units of concentration, obtained from inhibition or displacement. A word on the logD: it is the decadic logarithm of the distribution of all forms, ionised or not, between an organic phase and buffer at a given pH. The low end stands for a more hydrophilic compound, the high end for a more lipophilic compound. At Translocator protein, `CCN(Cc1ccccc1)C(=O)Cn1c(=O)n(C)c2cnc(-c3ccccc3)nc21` gave a Ki of 0.6 nM. This compound had a logD in [24] of 3.48.
In the case of `CC[C@@H](C)N(C)C(=O)c1cc2ccccc2c(-c2ccccc2Cl)n1` [(R)PK-11195], in [24], the logD stood at 3.74.
